Test results reported in ChEMBL document CHEMBL3632461 (J Med Chem, 2015).

Experiments:
Cytochrome P450 2C8 [1] = biological target: T1, Cytochrome P450 2C8 (Homo sapiens, UniProt P10632); experiment: Time-dependent inhibition of CYP2C8 in human liver microsomes; type: ADME
T1 sequence (P10632 whole entry): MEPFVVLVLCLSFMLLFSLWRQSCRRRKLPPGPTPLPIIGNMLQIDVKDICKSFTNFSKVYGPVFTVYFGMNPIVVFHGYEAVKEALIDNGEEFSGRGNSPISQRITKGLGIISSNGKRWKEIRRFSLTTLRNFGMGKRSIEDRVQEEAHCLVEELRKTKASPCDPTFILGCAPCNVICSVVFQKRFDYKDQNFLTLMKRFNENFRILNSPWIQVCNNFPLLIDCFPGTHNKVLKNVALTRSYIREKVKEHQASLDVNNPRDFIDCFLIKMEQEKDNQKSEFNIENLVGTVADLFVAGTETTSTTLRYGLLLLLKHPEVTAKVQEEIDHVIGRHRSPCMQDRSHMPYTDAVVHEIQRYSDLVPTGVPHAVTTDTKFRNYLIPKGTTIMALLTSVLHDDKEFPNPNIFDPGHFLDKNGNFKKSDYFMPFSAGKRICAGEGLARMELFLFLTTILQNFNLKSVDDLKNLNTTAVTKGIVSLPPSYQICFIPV
Method in brief: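 Time- and concentration-dependent CYP inhibition assessed by an IC₅₀ shift assay in human liver microsomes.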

Cytochrome P450 2C8 [2] = biological target: T1, Cytochrome P450 2C8; experiment: Reversible inhibition of CYP2C8 amodiaquine-N-deethylase activity in human liver microsomes by LC-MS/MS analysis; type: ADME
Method in brief: (§1)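 Reversible inhibition of the major CYP enzymes tested in human liver microsomes using established protocols.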

[3] = Fraction unbound in dog plasma at 2 uM by equilibrium dialysis method; type: ADME, cell-free, Canis lupus familiaris
Method in brief: (§2)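 Compound at 2 μM in mouse, rat, dog, monkey or human plasma; unbound fraction measured by equilibrium dialysis and reported as a mean.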

[4] = Drug excretion in Beagle dog urine at 1 mg/kg, iv; type: ADME, organism-based, Canis lupus familiaris; settings: read-out: Drug excretion
Method in brief: (§3)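 Male animals (beagle dogs 12 kg, Wistar-Han rats 250 g, cynomolgus monkeys 7 kg), fasted overnight and fed 1.0 or 2.0 h after dosing, water ad libitum. Dosed iv at 1 mg/kg in saline or 12% sulfobutyl ether β-cyclodextrin. Fraction of the iv dose excreted unchanged in urine.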

[5] = Tmax in cynomolgus monkey at 3 or 5 mg/kg, po; type: ADME, organism-based, Macaca fascicularis; settings: in vivo
Method in brief: (§4)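 Male animals (CD-1 mice 25−35 g, cannulated Wistar-Han rats 250 g, beagle dogs 12 kg, cynomolgus monkeys 7 kg), fasted overnight and fed 1.0 or 2.0 h after dosing, water ad libitum. Oral dose 3 or 5 mg/kg in 0.5% methylcellulose. Parameters calculated from plasma concentration−time data; mean ± SD for n = 3, individual values for n = 2.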

[6] = Drug excretion in Wistar rat urine at 1 mg/kg, iv; type: ADME, organism-based; settings: read-out: Drug excretion; method in brief: as §3
Cytochrome P450 2C9 = Cytochrome P450 2C9 (Homo sapiens, UniProt P11712); experiment: Reversible inhibition of CYP2C9 in human liver microsomes by LC-MS/MS analysis; type: ADME; method in brief: as §1
Chain of Cytochrome P450 2C9 (P11712 whole entry): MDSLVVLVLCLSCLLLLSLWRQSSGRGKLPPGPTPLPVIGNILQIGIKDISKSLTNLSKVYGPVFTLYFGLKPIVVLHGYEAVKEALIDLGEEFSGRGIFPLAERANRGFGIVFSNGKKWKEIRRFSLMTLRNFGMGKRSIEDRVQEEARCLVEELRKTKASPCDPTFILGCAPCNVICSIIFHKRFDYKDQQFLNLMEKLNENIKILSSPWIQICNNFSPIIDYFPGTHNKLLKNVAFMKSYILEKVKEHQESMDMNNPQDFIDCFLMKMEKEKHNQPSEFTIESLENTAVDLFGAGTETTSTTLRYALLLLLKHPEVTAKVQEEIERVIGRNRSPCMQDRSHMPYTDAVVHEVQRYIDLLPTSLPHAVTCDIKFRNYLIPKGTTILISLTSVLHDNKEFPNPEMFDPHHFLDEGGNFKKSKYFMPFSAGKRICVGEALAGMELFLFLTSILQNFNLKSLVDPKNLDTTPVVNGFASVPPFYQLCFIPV

[7] = Elimination half life in CD-1 mouse at 1 mg/kg, iv and 3 or 5 mg/kg, po; type: ADME, organism-based; settings: in vivo
Method in brief: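 Male CD-1 mice (25−35 g), cannulated Wistar-Han rats (250 g), beagle dogs (12 kg) and cynomolgus monkeys (7 kg), fasted overnight and fed 1.0 or 2.0 h after dosing. iv 1 mg/kg in saline or 12% sulfobutyl ether β-cyclodextrin; po 3 or 5 mg/kg in 0.5% methylcellulose. Parameters calculated from plasma concentration−time data; mean ± SD for n = 3, individual values for n = 2.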

[8] = Fraction unbound in rat plasma at 2 uM by equilibrium dialysis method; type: ADME, cell-free; method in brief: as §2
[9] = Oral bioavailability in CD-1 mouse at 3 or 5 mg/kg; type: ADME, organism-based; settings: in vivo
Method in brief: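 Male CD-1 mice, Wistar-Han rats, beagle dogs and cynomolgus monkeys, fasted overnight and fed after dosing. Given po at 3 or 5 mg/kg in 0.5% methylcellulose, with an iv reference dose of 1 mg/kg. Bioavailability derived from plasma concentration−time data; mean ± SD (n = 3) or individual values (n = 2).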

[10] = Fraction unbound in human plasma at 2 uM by equilibrium dialysis method; type: ADME, cell-free; method in brief: as §2
[11] = Tmax in CD-1 mouse at 3 or 5 mg/kg, po; type: ADME, organism-based; settings: in vivo; method in brief: as §4

Question: For `COc1ccc(Cl)cc1-c1cc(=O)[nH]c(=S)n1CC(N)=O` [PF-06282999], which IC50 (Cytochrome P450 2C8 [1]) is on record?
Answer: Its IC50 is > 100 µM.

Question: And the IC50 (Cytochrome P450 2C8 [2])?
Answer: The IC50 was > 100 µM.

Question: And the fraction unbound at 2 µM [3]?
Answer: The fraction unbound at 2 µM was 0.46.

Question: What about the dose excreted [4] of the same molecule?
Answer: Its dose excreted is 26%.

Question: And the Tmax [5]?
Answer: Its Tmax is 1.5 h.

Question: What about the dose excreted [6] of the same molecule?
Answer: Its dose excreted is 26%.

Question: What about the IC50 (Cytochrome P450 2C9) of the same molecule?
Answer: The IC50 was > 100 µM.

Question: What about the half-life [7] of the same molecule?
Answer: The half-life was 1.36 h.

Question: What about the fraction unbound at 2 µM [8] of the same molecule?
Answer: The fraction unbound at 2 µM was 0.447.

Question: And the bioavailability [9]?
Answer: The bioavailability was 100%.

Question: What about the fraction unbound at 2 µM [10] of the same molecule?
Answer: The fraction unbound at 2 µM was 0.376.

Question: What about the Tmax [11] of the same molecule?
Answer: Its Tmax is 1 h.
